In ChEMBL document CHEMBL3124882, “Semi-synthesis of acylated triterpenes from olive-oil industry wastes for the development of anticancer and anti-HIV agents” (Eur J Med Chem, 2014):
The source made the active and inactive calls. The calls are words filed in the database; no cut-off is given here.

Experiments:
[1] = target: Protease (Human immunodeficiency virus 1, UniProt Q9YQ12); assay: Inhibition of HIV1 recombinant protease expressed in Escherichia coli using Abz-Ala-Arg-Val-Nle-Tyr(NO2)-Glu-Ala-Nle-NH2 as substrate by FRET assay
[2] = tested on: B16-F10; assay: Induction of apoptosis in mouse B16F10 cells assessed as early apoptotic cells at IC50 after 72 hrs by annexin V-FITC/propidium iodide staining-based FACS analysis (reference value: 3.9 +/- 0.4%); assay type: functional
[3] = tested on: B16-F10; assay: Induction of apoptosis in mouse B16F10 cells assessed as late apoptotic cells at 2 X IC50 after 72 hrs by annexin V-FITC/propidium iodide staining-based FACS analysis (reference value: 9.8 +/- 2.2%); assay type: functional
[4] = tested on: B16-F10; assay: Cytotoxicity against mouse B16F10 cells after 72 hrs by MTT assay; assay type: functional, cell-based; conditions: B16-F10, 72 h
Method in brief: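 B16F10 cells (DMEM, 2 mM glutamine, 10% heat-inactivated FCS, penicillin/streptomycin; subconfluent) seeded at 11·10^3 per well and exposed to 0–80 µg/mL for 72 h. Compounds were diluted from a 10 mg/mL stock in 50% DMSO/PBS. MTT 0.5 mg/mL for 2 h, formazan dissolved in DMSO, absorbance at 550 nm. Viability is relative to untreated controls; IC50 from four assays of six replicates, mean ± S.E.M.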

[5] = tested on: B16-F10; assay: Induction of apoptosis in mouse B16F10 cells assessed as early apoptotic cells at 2 X IC50 after 72 hrs by annexin V-FITC/propidium iodide staining-based FACS analysis (reference value: 3.9 +/- 0.4%); assay type: functional
[6] = tested on: B16-F10; assay: Induction of apoptosis in mouse B16F10 cells assessed as total apoptotic cells at 2 X IC50 after 72 hrs by annexin V-FITC/propidium iodide staining-based FACS analysis (reference value: 13.7 +/- 2.7%); assay type: functional
[7] = tested on: B16-F10; assay: Induction of apoptosis in mouse B16F10 cells assessed as total apoptotic cells at IC50 after 72 hrs by annexin V-FITC/propidium iodide staining-based FACS analysis (reference value: 13.7 +/- 2.7%); assay type: functional
[8] = tested on: B16-F10; assay: Induction of apoptosis in mouse B16F10 cells assessed as necrotic cells at 2 X IC50 after 72 hrs by annexin V-FITC/propidium iodide staining-based FACS analysis (reference value: 4.0 +/- 0.6%); assay type: functional
[9] = tested on: B16-F10; assay: Induction of apoptosis in mouse B16F10 cells assessed as normal cells at IC50 after 72 hrs by annexin V-FITC/propidium iodide staining-based FACS analysis (reference value: 77.9 +/- 1.5%); assay type: functional
[10] = tested on: B16-F10; assay: Induction of apoptosis in mouse B16F10 cells assessed as necrotic cells at IC50 after 72 hrs by annexin V-FITC/propidium iodide staining-based FACS analysis (reference value: 4.0 +/- 0.6%); assay type: functional
[11] = tested on: B16-F10; assay: Induction of apoptosis in mouse B16F10 cells assessed as normal cells at 2 X IC50 after 72 hrs by annexin V-FITC/propidium iodide staining-based FACS analysis (reference value: 77.9 +/- 1.5%); assay type: functional
[12] = tested on: B16-F10; assay: Induction of apoptosis in mouse B16F10 cells assessed as late apoptotic cells at IC50 after 72 hrs by annexin V-FITC/propidium iodide staining-based FACS analysis (reference value: 9.8 +/- 2.2%); assay type: functional
[13] = tested on: B16-F10; assay: Induction of ROS generation in mouse B16F10 cells at IC50 to 2 X IC50 after 72 hrs by rhodamine123/propidium iodide staining-based FACS analysis; assay type: functional, cell-based
Method in brief: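 B16F10 cells, 11·10^4 per well, treated 72 h at IC50 or 2×IC50, then given fresh medium with dihydrorhodamine 123 at a final 5 µg/mL for 30 min. Cells washed, resuspended in PBS and read by flow cytometry for Rh123 and PI fluorescence (excitation 500 nm, emission 536 nm). Rh123+ cells scored ROS-positive regardless of PI. Three experiments in duplicate, mean ± S.E.M.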

Sequence of Protease (Q9YQ12 whole entry): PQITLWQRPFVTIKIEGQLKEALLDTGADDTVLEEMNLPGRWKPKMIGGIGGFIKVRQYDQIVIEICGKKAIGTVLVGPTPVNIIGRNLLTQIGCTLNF

| IC50 [1] [µM] | Structure (SMILES) | Activity [2] [%] | Activity [3] [%] | IC50 [4] [µM] | Activity [5] [%] | Activity [6] [%] | Activity [7] [%] | Activity [8] [%] | Activity [9] [%] | Activity [10] [%] | Activity [11] [%] | Activity [12] [%] | other results |
| --- | --- | --- | --- | --- | --- | --- | --- | --- | --- | --- | --- | --- | --- |
| 3.2 | CC1(C)CC[C@]2(C(=O)O)CC[C@]3(C)C(=CC[C@@H]4[C@@]5(C)C[C@@H](OC(=O)CCCC(=O)O)[C@H](O)C(C)(C)[C@@H]5CC[C@]43C)[C@@H]2C1 |  |  |  |  |  |  |  |  |  |  |  |  |
| 73 | CCCCCCCCCCCC(=O)O[C@@H]1C[C@]2(C)[C@H]3CC=C4[C@@H]5CC(C)(C)CC[C@]5(C(=O)OCc5ccccc5)CC[C@@]4(C)[C@]3(C)CC[C@H]2C(C)(C)[C@H]1OC(=O)CCCCCCCCCCC |  |  |  |  |  |  |  |  |  |  |  |  |
| 3.9 | CC1(C)CC[C@]2(C(=O)OCc3ccccc3)CC[C@]3(C)C(=CC[C@@H]4[C@@]5(C)C[C@@H](OC(=O)CCCC(=O)O)[C@H](OC(=O)CCCC(=O)O)C(C)(C)[C@@H]5CC[C@]43C)[C@@H]2C1 |  |  |  |  |  |  |  |  |  |  |  |  |
| 57.7 | CC1(C)CC[C@]2(C(=O)O)CC[C@]3(C)C(=CC[C@@H]4[C@@]5(C)CC[C@H](O)C(C)(C)[C@@H]5CC[C@]43C)[C@@H]2C1 [OLEANOLIC_ACID] | 16.4 | 12.4 | 106 | 29.1 | 41.5 | 44.6 | 8.7 | 44.9 | 10.1 | 49.8 | 28.2 |  |
| 226 | CCCC(=O)O[C@@H]1C[C@]2(C)[C@H]3CC=C4[C@@H]5CC(C)(C)CC[C@]5(C(=O)OCc5ccccc5)CC[C@@]4(C)[C@]3(C)CC[C@H]2C(C)(C)[C@H]1O |  |  |  |  |  |  |  |  |  |  |  |  |
|  | CC1(C)CC[C@]2(C(=O)OCc3ccccc3)CC[C@]3(C)C(=CC[C@@H]4[C@@]5(C)CC[C@H](O)C(C)(C)[C@@H]5CC[C@]43C)[C@@H]2C1 | 15.6 | 18.6 | 52.2 | 23 | 41.6 | 27.8 | 4.1 | 67.9 | 4.3 | 54.3 | 12.2 |  |
| 150 | CCCCCC(=O)O[C@@H]1C[C@]2(C)[C@H]3CC=C4[C@@H]5CC(C)(C)CC[C@]5(C(=O)OCc5ccccc5)CC[C@@]4(C)[C@]3(C)CC[C@H]2C(C)(C)[C@H]1OC(=O)CCCCC |  |  |  |  |  |  |  |  |  |  |  |  |
| 14.2 | CC1(C)CC[C@]2(C(=O)O)CC[C@]3(C)C(=CC[C@@H]4[C@@]5(C)C[C@@H](OC(=O)c6ccccc6C(=O)O)[C@H](O)C(C)(C)[C@@H]5CC[C@]43C)[C@@H]2C1 |  |  |  |  |  |  |  |  |  |  |  |  |
|  | CC1(C)CC[C@]2(C(=O)OCc3ccccc3)CC[C@]3(C)C(=CC[C@@H]4[C@@]5(C)CC[C@H](OC(=O)CCC(=O)O)C(C)(C)[C@@H]5CC[C@]43C)[C@@H]2C1 | 16.6 | 17.6 | 23.2 | 74 | 91.6 | 72.1 | 0.7 | 16.9 | 11.1 | 7.7 | 55.5 | Activity [13]: inactive |
| 5.2 | CC1(C)CC[C@]2(C(=O)OCc3ccccc3)CC[C@]3(C)C(=CC[C@@H]4[C@@]5(C)C[C@@H](OC(=O)CCC(=O)O)[C@H](OC(=O)CCC(=O)O)C(C)(C)[C@@H]5CC[C@]43C)[C@@H]2C1 |  |  |  |  |  |  |  |  |  |  |  |  |
| 3.5 | CC1(C)CC[C@]2(C(=O)O)CC[C@]3(C)C(=CC[C@@H]4[C@@]5(C)C[C@@H](OC(=O)CCC(=O)O)[C@H](O)C(C)(C)[C@@H]5CC[C@]43C)[C@@H]2C1 |  |  |  |  |  |  |  |  |  |  |  |  |
| 31.2 | CCCC(=O)O[C@@H]1C[C@]2(C)[C@H]3CC=C4[C@@H]5CC(C)(C)CC[C@]5(C(=O)O)CC[C@@]4(C)[C@]3(C)CC[C@H]2C(C)(C)[C@H]1OC(=O)CCC |  |  |  |  |  |  |  |  |  |  |  |  |
| 62.7 | CC1(C)CC[C@]2(C(=O)O)CC[C@]3(C)C(=CC[C@@H]4[C@@]5(C)C[C@@H](O)[C@H](O)C(C)(C)[C@@H]5CC[C@]43C)[C@@H]2C1 [MASLINIC ACID] | 20.8 | 21 | 36.2 | 68.8 | 89.8 | 74.9 | 2 | 10.9 | 11.7 | 8.3 | 54.2 |  |
